Measurements published in ChEMBL document CHEMBL2216748 (J Med Chem, 2012).
Calls of active or inactive are those of the source. The calls are words filed in the database; no cut-off is given here.

Columns and labels:
[1] = Thermal stability of the compound; format: physicochemical
In short: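 Capture compound incubated 30 min native at 4 °C or denatured at 80 °C as thermal stress. Biological stress was 30 min in HepG2 lysate at 4 and 37 °C. UV irradiation for 10 and 30 min was checked for a single defined photoproduct.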

[2] = biological target: Prothrombin (Homo sapiens) (UniProt P00734); experiment: Binding affinity to human recombinant thrombin after 1 hr by Western blot analysis
In short: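 Purified human recombinant thrombin (2 μg) incubated with capture compound for 1 h at 4 °C, with or without preincubation with free drug as competitor. Sample UV-irradiated 10 min, captured on streptavidin beads, then analysed by silver-stained SDS-PAGE and by streptavidin-HRP blot to detect covalent biotinylation.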

[3] = biological target: Histamine N-methyltransferase (Homo sapiens) (UniProt P50135); experiment: Binding affinity to HNMT in human HepG2 cell lysate after 1 hr by capture compound based LC/MS analysis; format: cell-free
Sequence of Histamine N-methyltransferase (Homo sapiens) (P50135 whole entry): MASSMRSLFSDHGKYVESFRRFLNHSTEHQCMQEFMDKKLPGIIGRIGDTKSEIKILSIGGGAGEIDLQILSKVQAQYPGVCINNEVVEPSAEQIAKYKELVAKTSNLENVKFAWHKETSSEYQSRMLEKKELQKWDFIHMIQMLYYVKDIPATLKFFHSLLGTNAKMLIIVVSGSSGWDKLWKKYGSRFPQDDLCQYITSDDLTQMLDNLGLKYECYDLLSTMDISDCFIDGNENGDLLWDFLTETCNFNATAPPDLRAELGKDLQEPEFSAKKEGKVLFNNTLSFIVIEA
In short: (§1)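 Capture compound MS: 400 μg HepG2 or K562 lysate in capture buffer, precleared with streptavidin beads 30 min at 4 °C. Competition controls preincubated 30 min at 4 °C with free drug (10 μL of 1 mM). Capture compound (10 μL of 50 μM) equilibrated 1 h at 4 °C, UV-irradiated 10 min, streptavidin bead pulldown, on-bead trypsin digestion, nanoLC-MS/MS. Spectral counts compared capture vs competition (t test). HepG2 in quadruplicate, K562 in duplicate.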

[4] = biological target: T1, Hypoxia up-regulated protein 1 (Homo sapiens) (UniProt Q9Y4L1); experiment: Binding affinity to HYOU1 in human HepG2 cell lysate after 1 hr by capture compound based LC/MS analysis; format: cell-free; in short: as §1
T1 sequence (whole entry): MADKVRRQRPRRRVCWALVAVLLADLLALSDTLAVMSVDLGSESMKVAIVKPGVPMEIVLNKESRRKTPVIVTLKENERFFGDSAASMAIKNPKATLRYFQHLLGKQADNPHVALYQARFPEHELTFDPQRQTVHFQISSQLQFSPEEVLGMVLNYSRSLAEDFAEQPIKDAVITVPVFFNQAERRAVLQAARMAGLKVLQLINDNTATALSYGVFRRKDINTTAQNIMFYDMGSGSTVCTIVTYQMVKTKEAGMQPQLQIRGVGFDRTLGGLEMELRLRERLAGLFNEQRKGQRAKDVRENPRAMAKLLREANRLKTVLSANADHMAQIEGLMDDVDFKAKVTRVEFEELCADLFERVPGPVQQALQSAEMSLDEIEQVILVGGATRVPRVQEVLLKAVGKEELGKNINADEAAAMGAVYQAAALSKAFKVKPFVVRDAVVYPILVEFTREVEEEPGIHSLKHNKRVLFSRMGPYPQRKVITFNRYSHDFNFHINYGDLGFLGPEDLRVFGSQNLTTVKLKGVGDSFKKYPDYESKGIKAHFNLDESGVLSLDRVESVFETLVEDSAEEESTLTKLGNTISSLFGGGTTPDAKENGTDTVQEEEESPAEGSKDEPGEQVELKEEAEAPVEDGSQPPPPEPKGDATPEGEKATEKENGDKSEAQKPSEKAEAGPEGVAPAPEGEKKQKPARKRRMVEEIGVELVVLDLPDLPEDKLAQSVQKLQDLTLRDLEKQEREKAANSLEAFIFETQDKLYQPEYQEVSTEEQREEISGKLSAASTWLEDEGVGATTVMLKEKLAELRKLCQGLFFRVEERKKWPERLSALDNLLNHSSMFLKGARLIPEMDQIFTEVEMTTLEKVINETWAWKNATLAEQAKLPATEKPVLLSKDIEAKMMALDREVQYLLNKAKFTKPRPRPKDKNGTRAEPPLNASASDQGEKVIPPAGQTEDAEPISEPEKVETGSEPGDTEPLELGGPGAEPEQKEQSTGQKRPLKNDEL

[5] = biological target: Heterogeneous nuclear ribonucleoproteins C1/C2 (Homo sapiens) (UniProt P07910); experiment: Binding affinity to HNRPC in human HepG2 cell lysate after 1 hr by capture compound based LC/MS analysis; format: cell-free; in short: as §1
Sequence of Heterogeneous nuclear ribonucleoproteins C1/C2 (Homo sapiens) (P07910 whole entry): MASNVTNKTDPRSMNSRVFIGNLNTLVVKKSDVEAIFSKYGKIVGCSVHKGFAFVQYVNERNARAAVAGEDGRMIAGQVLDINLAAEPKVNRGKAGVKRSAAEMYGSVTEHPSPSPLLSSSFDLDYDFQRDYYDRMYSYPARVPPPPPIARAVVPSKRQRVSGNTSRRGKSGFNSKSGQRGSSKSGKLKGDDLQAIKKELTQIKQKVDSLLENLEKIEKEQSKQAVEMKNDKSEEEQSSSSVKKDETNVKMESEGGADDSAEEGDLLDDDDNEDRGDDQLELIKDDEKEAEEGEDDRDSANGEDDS

[6] = biological target: Adenosine kinase (Homo sapiens) (UniProt P55263); experiment: Binding affinity to ADK in human HepG2 cell lysate after 1 hr by capture compound based LC/MS analysis; format: cell-free; in short: as §1
Sequence of Adenosine kinase (Homo sapiens) (P55263 2-362 limits assumed): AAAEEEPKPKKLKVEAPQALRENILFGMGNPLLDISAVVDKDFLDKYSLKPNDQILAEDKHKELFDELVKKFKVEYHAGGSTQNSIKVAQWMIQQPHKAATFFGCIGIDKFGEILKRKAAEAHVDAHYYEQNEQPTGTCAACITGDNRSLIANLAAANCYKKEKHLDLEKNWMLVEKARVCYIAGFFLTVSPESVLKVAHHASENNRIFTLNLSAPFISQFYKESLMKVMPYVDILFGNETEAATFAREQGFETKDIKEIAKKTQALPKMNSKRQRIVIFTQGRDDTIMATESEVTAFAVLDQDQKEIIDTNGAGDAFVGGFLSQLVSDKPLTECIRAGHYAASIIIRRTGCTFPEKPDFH

[7] = biological target: Histamine N-methyltransferase (Homo sapiens) (UniProt P50135); experiment: Binding affinity to HNMT in human K562 cell lysate after 1 hr by capture compound based LC/MS analysis; format: cell-free; in short: as §1
[8] = biological target: T1, Hypoxia up-regulated protein 1 (Homo sapiens); experiment: Binding affinity to HYOU1 in human K562 cell lysate after 1 hr by capture compound based LC/MS analysis; format: cell-free; in short: as §1
[9] = biological target: Heterogeneous nuclear ribonucleoproteins C1/C2 (Homo sapiens) (UniProt P07910); experiment: Binding affinity to HNRPC in human K562 cell lysate after 1 hr by capture compound based LC/MS analysis; format: cell-free; in short: as §1
[10] = biological target: Adenosine kinase (Homo sapiens) (UniProt P55263); experiment: Binding affinity to ADK in human K562 cell lysate after 1 hr by capture compound based LC/MS analysis; format: cell-free; in short: as §1
[11] = biological target: T2, Ribosyldihydronicotinamide dehydrogenase [quinone] (Homo sapiens) (UniProt P16083); experiment: Displacement of (S)-N4-(2-(4-(4-(4-methyl-3-(4-(pyridin-3-yl)pyrimidin-2-ylamino)phenylcarbamoyl)benzyl)piperazin-1-yl)ethyl)-N1-(15-oxo-19-((3aS,4S,6aR)-2-oxohexahydro-1H-thieno[3,4-d]imidazol-4-yl)-4,7,10-trioxa-14-azanonadecyl)-2-(4-(3-(trifluoromethyl)-3H-diazirin-3-yl)benzamido)succinamide from NQO2 in human K562 cell lysate after 1 hr by capture compound based LC/MS analysis; format: cell-free
T2 sequence (whole entry): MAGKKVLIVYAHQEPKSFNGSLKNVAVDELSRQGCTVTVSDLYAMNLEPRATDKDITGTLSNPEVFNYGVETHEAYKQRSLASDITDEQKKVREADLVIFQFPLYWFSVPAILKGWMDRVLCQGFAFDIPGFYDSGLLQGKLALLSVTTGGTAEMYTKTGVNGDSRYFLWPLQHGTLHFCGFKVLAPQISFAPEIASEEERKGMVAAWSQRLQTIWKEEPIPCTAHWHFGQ
In short: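 K562 lysate (400 μg, precleared) was preincubated with competitor (final 100 μM) for 30 min at 4 °C. Capture compound (final 5 μM) was added for 1 h at 4 °C, then UV-crosslinked 10 min. Proteins were pulled down on streptavidin beads and trypsin-digested on-bead for 16 h at 37 °C, then analysed by nanoLC-Orbitrap MS/MS. Spectral counts in capture versus competition were compared, with duplicate experiments.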

[12] = biological target: T2, Ribosyldihydronicotinamide dehydrogenase [quinone] (Homo sapiens); experiment: Displacement of (S)-N4-(2-(4-(4-(4-methyl-3-(4-(pyridin-3-yl)pyrimidin-2-ylamino)phenylcarbamoyl)benzyl)piperazin-1-yl)ethyl)-N1-(15-oxo-19-((3aS,4S,6aR)-2-oxohexahydro-1H-thieno[3,4-d]imidazol-4-yl)-4,7,10-trioxa-14-azanonadecyl)-2-(4-(3-(trifluoromethyl)-3H-diazirin-3-yl)benzamido)succinamide from NQO2 in human HepG2 cell lysate at 100 uM after 1 hr by Western blot analysis; format: cell-free
In short: (§2)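 Lysate (400 μg, precleared with streptavidin beads 30 min at 4 °C) in capture buffer was preincubated with competitor (final 100 μM) for 30 min at 4 °C. […] Streptavidin beads were added for 1 h at 4 °C, followed by anti-NQO2 (1:500) Western blot.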

[13] = biological target: T2, Ribosyldihydronicotinamide dehydrogenase [quinone] (Homo sapiens); experiment: Displacement of (S)-N4-(2-(4-(4-(4-methyl-3-(4-(pyridin-3-yl)pyrimidin-2-ylamino)phenylcarbamoyl)benzyl)piperazin-1-yl)ethyl)-N1-(15-oxo-19-((3aS,4S,6aR)-2-oxohexahydro-1H-thieno[3,4-d]imidazol-4-yl)-4,7,10-trioxa-14-azanonadecyl)-2-(4-(3-(trifluoromethyl)-3H-diazirin-3-yl)benzamido)succinamide from NQO2 in human K562 cell lysate at 100 uM after 1 hr by Western blot analysis; format: cell-free; in short: as §2
[14] = biological target: T2, Ribosyldihydronicotinamide dehydrogenase [quinone] (Homo sapiens); experiment: Displacement of (S)-N4-(4-(3-(2-((4-carbamimidoylphenylamino)methyl)-1-methyl-N-(pyridin-2-yl)-1H-benzo[d]imidazole-5-carboxamido)propanamido)butyl)-N1-(15-oxo-19-((3aS,4S,6aR)-2-oxohexahydro-1H-thieno[3,4-d]imidazol-4-yl)-4,7,10-trioxa-14-azanonadecyl)-2-(4-(3-(trifluoromethyl)-3H-diazirin-3-yl)benzamido)succinamide from human recombinant NQO2 after 1 hr by silver staining-based SDS PAGE analysis
In short: (§3)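 Human recombinant NQO2 (1 μg) was preincubated 30 min at 4 °C with competitor, then capture compound was added at 5 μM final (competitors 100 μM final) and equilibrated 1 h at 4 °C. Samples were UV-irradiated 10 min, pulled down on streptavidin beads and resolved by silver-stained SDS-PAGE.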

[15] = biological target: T2, Ribosyldihydronicotinamide dehydrogenase [quinone] (Homo sapiens); experiment: Displacement of (S)-N4-(2-(4-(4-(4-methyl-3-(4-(pyridin-3-yl)pyrimidin-2-ylamino)phenylcarbamoyl)benzyl)piperazin-1-yl)ethyl)-N1-(15-oxo-19-((3aS,4S,6aR)-2-oxohexahydro-1H-thieno[3,4-d]imidazol-4-yl)-4,7,10-trioxa-14-azanonadecyl)-2-(4-(3-(trifluoromethyl)-3H-diazirin-3-yl)benzamido)succinamide from human recombinant NQO2 after 1 hr by silver staining-based SDS PAGE analysis; in short: as §3
[16] = biological target: T3, Leucine-rich repeat-containing protein 59 (Homo sapiens) (UniProt Q96AG4); experiment: Displacement of 2-((R)-1-cyclohexyl-2-oxo-2-((S)-2-(4-(N-((S)-6,9,25-trioxo-29-((3aS,4S,6aR)-2-oxohexahydro-1H-thieno[3,4-d]imidazol-4-yl)-8-(4-(3-(trifluoromethyl)-3H-diazirin-3-yl)benzamido)-14,17,20-trioxa-5,10,24-triazanonacosyl)carbamimidoyl)benzylcarbamoyl)azetidin-1-yl)ethylamino)acetic acid from LRC59 in human HepG2 cell lysate after 1 hr by capture compound based LC/MS analysis; format: cell-free; in short: as §1
T3 sequence (whole entry): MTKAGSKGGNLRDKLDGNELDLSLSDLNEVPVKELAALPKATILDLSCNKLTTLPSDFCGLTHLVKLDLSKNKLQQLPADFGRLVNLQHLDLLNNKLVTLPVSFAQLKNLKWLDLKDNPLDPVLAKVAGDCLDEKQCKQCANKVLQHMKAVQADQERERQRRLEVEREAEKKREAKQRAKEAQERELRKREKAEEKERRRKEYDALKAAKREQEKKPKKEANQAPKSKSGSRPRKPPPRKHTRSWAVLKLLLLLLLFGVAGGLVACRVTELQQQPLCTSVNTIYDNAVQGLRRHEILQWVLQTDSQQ

[17] = biological target: Vacuolar protein sorting-associated protein 35 (Homo sapiens) (UniProt Q96QK1); experiment: Displacement of 2-((R)-1-cyclohexyl-2-oxo-2-((S)-2-(4-(N-((S)-6,9,25-trioxo-29-((3aS,4S,6aR)-2-oxohexahydro-1H-thieno[3,4-d]imidazol-4-yl)-8-(4-(3-(trifluoromethyl)-3H-diazirin-3-yl)benzamido)-14,17,20-trioxa-5,10,24-triazanonacosyl)carbamimidoyl)benzylcarbamoyl)azetidin-1-yl)ethylamino)acetic acid from VPS35 in human HepG2 cell lysate after 1 hr by capture compound based LC/MS analysis; format: cell-free; in short: as §1
[18] = biological target: T4, Ribosyldihydronicotinamide dehydrogenase [quinone] (Homo sapiens, UniProt P16083); experiment: Displacement of (S)-N4-(4-(3-(2-((4-carbamimidoylphenylamino)methyl)-1-methyl-N-(pyridin-2-yl)-1H-benzo[d]imidazole-5-carboxamido)propanamido)butyl)-N1-(15-oxo-19-((3aS,4S,6aR)-2-oxohexahydro-1H-thieno[3,4-d]imidazol-4-yl)-4,7,10-trioxa-14-azanonadecyl)-2-(4-(3-(trifluoromethyl)-3H-diazirin-3-yl)benzamido)succinamide from human recombinant NQO2 after 1 hr by densitometric analysis
T4 sequence (P16083 whole entry): T2 sequence (whole entry)

[19] = biological target: T4, Ribosyldihydronicotinamide dehydrogenase [quinone]; experiment: Inhibition of human recombinant NQO2-mediated mitomycin C metabolism using NADH as cosubstrate incubated for 5 mins prior to NADH addition measured after 30 mins by spectrophotometric analysis
In short: (§4)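 NQO2 (0.5 μM) with mitomycin C (50 μM) and four inhibitor concentrations in 100 mM potassium phosphate pH 5.8, 5 min at room temperature. Increasing NADH was then added and A340 followed for 30 min at rt. Ki from Lineweaver–Burk, IC50 from competitive Michaelis–Menten kinetics. Two experiments, duplicate points each.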

[20] = biological target: T4, Ribosyldihydronicotinamide dehydrogenase [quinone]; experiment: Competitive inhibition of human recombinant NQO2-mediated mitomycin C metabolism using NADH as cosubstrate incubated for 5 mins prior to NADH addition measured after 30 mins by Michaelis-Menten plot analysis; in short: as §4
[21] = Inhibition of human alpha thrombin using Boc-Val-Pro-Arg-AMC as substrate after 2 hrs by fluorometric analysis
In short: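 Human α-thrombin at 5.5 ng/mL final with Boc-Val-Pro-Arg-AMC (15 μM) in 50 mM Tris pH 7.5, 150 mM NaCl, 0.05% Tween 20. Compound tested as 16 two-fold dilutions in DMSO, 2.5 mM to 75 nM. Incubated 2 h at room temperature; fluorescence read at ex 355, em 460 nm for percent inhibition.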

N=C(N)c1ccc(CNC(=O)[C@@H]2CCN2C(=O)[C@H](NCC(=O)NCCCCNC(=O)C[C@H](NC(=O)c2ccc(C3(C(F)(F)F)N=N3)cc2)C(=O)NCCCOCCOCCOCCCNC(=O)CCCC[C@@H]2SC[C@@H]3NC(=O)N[C@@H]32)C2CCCCC2)cc1
Stability [1]: Stable
Activity [2]: Active

Cn1c(CNc2ccc(C(=N)NCCCCNC(=O)C[C@H](NC(=O)c3ccc(C4(C(F)(F)F)N=N4)cc3)C(=O)NCCCOCCOCCOCCCNC(=O)CCCC[C@@H]3SC[C@@H]4NC(=O)N[C@@H]43)cc2)nc2cc(C(=O)N(CCC(=O)O)c3ccccn3)ccc21
Stability [1]: Stable
Activity [2]: inactive
Activity [3]: Active
Activity [4]: Active
Activity [5]: Active
Activity [6]: Active
Activity [7]: inactive
Activity [8]: inactive
Activity [9]: inactive
Activity [10]: inactive

Cc1ccc(NC(=O)c2ccc(CN3CCN(C)CC3)cc2)cc1Nc1nccc(-c2cccnc2)n1
Activity [11]: Active
Activity [12]: Active
Activity [13]: Active
Activity [14]: Active
Activity [15]: Active

N=C(N)c1ccc(CNC(=O)[C@@H]2CCN2C(=O)[C@H](NCC(=O)O)C2CCCCC2)cc1
Activity [16]: Active
Activity [17]: Active

CCOC(=O)CCN(C(=O)c1ccc2c(c1)nc(CNc1ccc(C(=N)N)cc1)n2C)c1ccccn1 [DABIGATRAN ETHYL ESTER]
IC50 [18]: 1.5 µM
Ki [19]: 0.9 µM
IC50 [20]: 800 nM
IC50 [21]: 1.2 nM

[H]/N=C(/N)c1ccc(NCc2nc3cc(C(=O)N(CCC(=O)O)c4ccccn4)ccc3n2C)cc1 [DABIGATRAN]
IC50 [18]: 11 µM
Ki [19]: 70 µM
IC50 [20]: > 10000 nM
